Bioassay records deposited in PubChem BioAssay by Sanford-Burnham Center for Chemical Genomics.
An excerpt weighted towards active compounds, which were near 1.5% of everything screened.
EBI2 block – EBI2 (human) antagonism. P32249. hit rate 0.81% among 360,000. EBI2 beta-arrestin recruitment, luminescence, 7a,25-OHC stimulated. AID 651636. inhibition, % at 5 µM; in the data active = inhibition above about 38%;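 also: enzyme fragment complementation signal reports receptor beta-arrestin coupling in cells; 0% = agonist plus DMSO wells and 100% = wells without agonist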
APJ agonist – agonists of human APJ apelin receptor | hit rate 0.11% among 330,000 | activation, % at 20 µM | AID 2520 | CHO-K1 APJ PathHunter beta-arrestin, luminescence; 0% DMSO wells, 100% apelin;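 active = activation more than six SD over the plate average, tested at 20 µM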;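 also: 0% = DMSO alone and 100% = apelin-13 at 10 nM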
Target sequence (P35414 whole entry, looked up): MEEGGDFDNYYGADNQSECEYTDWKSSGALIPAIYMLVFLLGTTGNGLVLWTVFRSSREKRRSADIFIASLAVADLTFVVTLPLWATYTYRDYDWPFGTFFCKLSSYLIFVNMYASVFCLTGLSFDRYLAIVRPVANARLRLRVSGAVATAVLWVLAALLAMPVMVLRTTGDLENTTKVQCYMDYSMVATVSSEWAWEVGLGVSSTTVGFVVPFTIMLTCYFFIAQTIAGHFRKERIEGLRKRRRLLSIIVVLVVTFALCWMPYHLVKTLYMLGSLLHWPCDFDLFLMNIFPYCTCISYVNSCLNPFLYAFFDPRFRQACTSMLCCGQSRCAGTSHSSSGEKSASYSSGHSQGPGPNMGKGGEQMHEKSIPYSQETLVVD
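system = engineered CHO-K1 APJ arrestin reporter cells | input = 1000 cells per well | timing = overnight seeding, 90 min compound at 25 °C, 1 h detection | measured by = enzyme-fragment complementation luminescence | read-out = beta-arrestin recruitment to APJ as agonist activity, luminescent signal | control set = negative DMSO alone, positive Apelin-13 at 10 nM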
CCR6 antag – antagonists of human CCR6 receptor | inhibition, % at 20 µM | hit rate 0.49% among 340,000 | CHO-K1 CCR6 PathHunter beta-arrestin, luminescence, CCL20-stimulated | P51684;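 active = compounds whose inhibition of the agonist-driven luminescence signal at 20 µM reaches about 50%, limit read from the data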;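 also: cells stimulated with CCL20 at 14 nM final; plate controls were DMSO with CCL20 for no effect and DMSO without agonist for full effect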
APJ antagonist – APJ receptor antagonism; P35414; hit rate 0.32% among 330,000; inhibition, % at 20 µM; AID 2521; CHO-K1 APJ beta-arrestin complementation, luminescence;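 active = inhibition above about 40% at 20 µM, limit read from the data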;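 also: cells challenged with 10 nM apelin-13 agonist together with compound; plate controls were apelin-13 plus DMSO wells for no effect and DMSO wells lacking apelin-13 for full effect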
CXCR6 inh – CXCR6 (human) receptor inhibition; O00574; CHO-K1 PathHunter CXCR6 beta-arrestin, luminescence; inhibition, % at 20 µM; hit rate 0.36% among 360,000; in the data active = inhibition above about 34%, passing the limit was not always enough;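 also: antagonist mode with CXCL16 agonist at 10 nM final; 0% = 10 nM CXCL16 with DMSO and 100% = unstimulated wells without agonist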
Target sequence (O00574 whole entry, looked up): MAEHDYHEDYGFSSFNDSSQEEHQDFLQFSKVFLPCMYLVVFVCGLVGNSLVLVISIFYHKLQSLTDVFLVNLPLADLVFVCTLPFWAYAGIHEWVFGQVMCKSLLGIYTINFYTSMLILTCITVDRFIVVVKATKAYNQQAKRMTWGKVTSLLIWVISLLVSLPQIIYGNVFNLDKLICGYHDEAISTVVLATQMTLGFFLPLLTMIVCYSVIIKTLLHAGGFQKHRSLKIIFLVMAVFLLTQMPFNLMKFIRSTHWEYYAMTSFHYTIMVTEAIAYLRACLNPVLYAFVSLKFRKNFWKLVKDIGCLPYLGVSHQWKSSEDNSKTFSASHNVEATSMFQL
EBI2 antag conf – EBI2 (human) antagonism, single concentration confirmation; shares compounds with EBI2 block; EBI2 beta-arrestin luminescence, 7a,25-OHC antagonism; inhibition, % at 5 µM; hit rate 29% among 2,400; AID 651997;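 active = inhibition of at least 50%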
EBI2 agonist – activates EBI2, counter-screen for EBI2 antagonists | shares compounds with EBI2 block | EBI2-expressing cells, agonist mode, luminescence, 60 min; 0% vehicle, 100% 7α,25-dihydroxycholesterol control | activation, % at 5 µM | 2,400 tested, under 10 active | AID 652000;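 active = activation of at least 50%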
bGal counter – inhibits E. coli beta-galactosidase, counter-screen for EBI2 antagonists. shares compounds with EBI2 block. hit rate 1% among 2,400. purified beta-galactosidase, luminescent Galacton Star, 15 min. inhibition, % at 5 µM;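 active = replicate-average signal at least 3 plate SD below neutral wells, shown as high inhibition, flagging enzyme-inhibiting false positives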;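 also: 0% = DMSO wells with enzyme and 100% = wells lacking enzyme; higher means stronger loss of beta-gal luminescence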
Active calls of the source: *; nt = no result given.

SMILES | EBI2 block | APJ agonist | CCR6 antag | APJ antagonist | CXCR6 inh | EBI2 antag conf | EBI2 agonist | bGal counter
CCCCn1nnnc1C(c1cccc2ccccc12)N1CCN(C/C=C/c2ccccc2)CC1 (stereo unspecified) | 44* | nt | nt | nt | 19 | 30 | 0 | 4
O=S(=O)(c1ccc(Cl)cc1)N1CCCC(c2nc(-c3ccc(F)cc3)no2)C1 (stereo unspecified) | 24 | -3 | 19 | 9 | -4 | nt | nt | nt
O=C(c1ccccc1)N1CCN(c2ncnc3c2cnn3-c2ccccc2)CC1 | -5 | 7 | 3 | 12 | -6 | nt | nt | nt
C(=C\c1nc(N2CCCC2)c2ccccc2n1)/c1ccccc1 | 41* | 1 | 19 | -11 | 2 | 59* | -1 | -7
COc1ccc(/C=C/c2c(-c3ccc(OC)cc3)sc3ccc(N4CCOCC4)cc23)cc1 | 50* | 9 | 1 | -13 | 2 | -2 | -1 | -11
Clc1ccc(-c2nnc(CCc3ccccc3)o2)c(Cl)c1 | 55* | -7 | 21 | -11 | -1 | 41 | 1 | 1
COCc1cc(C)nc(OCC(=O)N/N=C/c2ccc(C)o2)c1C#N | -3 | -1 | 9 | 7 | 0 | nt | nt | nt
COC(=O)C1=CN(c2ccc(OC)cc2OC)C(N)=C(C#N)C1c1cccc([N+](=O)[O-])c1 (stereo unspecified) | 7 | nt | nt | nt | nt | nt | nt | nt
O=C1N=c2ccccc2=C1c1sc(Nc2cccc(O)c2)nc1O | 6 | -4 | 34 | 33 | 20 | nt | nt | nt
O=C(COc1ccc2ccccc2c1)N1CCN(C(=O)c2ccc([N+](=O)[O-])cc2)CC1 | 94* | -1 | -11 | -13 | -14 | 76* | -2 | -2
Cc1[nH]c(-c2ccc(F)cc2)cc1C(=O)N1CCN(c2cccc(Cl)c2)CC1 | 91* | -2 | 0 | 9 | -4 | 61* | -2 | -10
CC1(C(=O)Nc2cnc3ccccc3c2)CCN1C(=O)CC(c1ccccc1)c1ccccc1 (stereo unspecified) | 75* | nt | nt | nt | 11 | 55* | -1 | -4
COc1ccc(S(=O)(=O)N2CCCC2C(=O)n2nc(C)cc2C)cc1 (stereo unspecified) | -11 | -4 | 1 | 5 | -8 | nt | nt | nt
CCOC(=O)[C@]12CCC=C1N(Cc1ccc(Cl)cc1Cl)C(=O)[C@H](CC(=O)N1CCC(c3ccccc3)CC1)C2 | 13 | nt | nt | nt | 7 | nt | nt | nt
O=C(CSc1nnc(COc2ccc(F)cc2)o1)N1c2ccccc2CCc2ccccc21 | 51* | 1 | 15 | 6 | 16 | 24 | 0 | 7
N#Cc1c(N)[nH]c(C(=O)c2ccccc2)c1-c1ccccc1Br | 5 | nt | nt | nt | -2 | nt | nt | nt
CC1=C(C(=O)N(C(C)C)C(C)C)CC(CC(=O)NCc2cccs2)C(=O)N1Cc1ccc(C(C)(C)C)cc1 (stereo unspecified) | 12 | nt | nt | nt | 11 | nt | nt | nt
CC1=C(C(=O)OCc2ccc3c(c2)OCO3)C(c2ccc(Cl)cc2)NC(=O)N1 (stereo unspecified) | 9 | 3 | 0 | -2 | 5 | nt | nt | nt
O=C(COc1ccc(Br)cc1)N1CCN(S(=O)(=O)/C=C/c2ccccc2)CC1 | 92* | -1 | 12 | -1 | -9 | 86* | 1 | 5
O=C(COc1ccc(Br)cc1F)N1CCN(c2ncccn2)CC1 | 46* | -2 | 1 | 6 | 3 | 27 | 0 | 6
COC(=O)c1cc(=O)n(CCc2ccc(OC)cc2)c(=Nc2ccc(F)c(Cl)c2)s1 | 66* | -5 | 14 | 5 | 8 | 41 | -1 | 7
CC1CCc2c(sc3ncnc(NCCCOC(C)C)c23)C1 (stereo unspecified) | 45* | 2 | 20 | -9 | -14 | 33 | 0 | 1
CCOC(=O)c1ccccc1NC(=O)CSc1nnc(Cc2cccn2C)n1-c1ccc(C)cc1 | 54* | -2 | 16 | 3 | -5 | 29 | -1 | -10
COc1ccc(CC(=O)Nc2cc(S(=O)(=O)N3CCOCC3)ccc2N2CCCC2)c(OC)c1 | -19 | nt | 0 | nt | 2 | nt | nt | nt
Cc1cc(Cl)ccc1Oc1ncc(-c2ccc(Cl)cc2)cn1 | 60* | 4 | 4 | -21 | -3 | 44 | 2 | 8
SMILES | EBI2 block | APJ agonist | CCR6 antag | APJ antagonist | CXCR6 inh | EBI2 antag conf | EBI2 agonist | bGal counter
O=C(COc1ccc(Br)cc1)N1CCN(c2ccccc2)CC1 | 82* | -1 | 26 | -17 | 2 | 67* | 0 | 8
CC(C)(C)c1ccc(NC(=O)CNC2CCCc3ccccc32)cc1 (stereo unspecified) | -15 | -1 | 8 | 3 | -6 | nt | nt | nt
Cc1cccc(NC(=O)c2ncn3c2C(=O)N[C@@H](C)C3)c1 | 0 | nt | nt | nt | -6 | nt | nt | nt
Cc1ccc2cc3cc(C(=O)N4CCN(C(=O)c5ccco5)CC4)sc3nc2c1 | 63* | -2 | -12 | 7 | 2 | 30 | -1 | -7
CC(C)Cn1c(N2CCN(CC(=O)Nc3ccc(Cl)cc3)CC2)nc2ccccc21 | 74* | 0 | 19 | -8 | 6 | 40 | 2 | 4
O=C(NNc1ccc(C2CCCCC2)cc1)C(O)(c1ccccc1)c1cccs1 (stereo unspecified) | 41* | -9 | 24 | 31 | -8 | 36 | 0 | 8
COc1ccc(OC)c2sc(N3CCN(C(=O)c4ccc5ncsc5c4)CC3)nc12 | 54* | 0 | -7 | -7 | -19 | 17 | -1 | -7
COc1ccc(OCC(O)CNC(C)c2ccccc2)cc1 (stereo unspecified) | 22 | 0 | -3 | -6 | -3 | nt | nt | nt
CCOc1ccc(S(=O)(=O)N2CCN(S(=O)(=O)c3ccc(C(C)=O)cc3)CC2)cc1 | 8 | -2 | 10 | 8 | -3 | nt | nt | nt
O=C(NC(=S)Nc1ccccn1)c1cc(-c2ccccc2)nc2ccccc12 | 10 | -1 | 19 | -1 | 18 | nt | nt | nt
CN(C)C(=O)c1cccc(-c2cnc3c(NC=O)cc(-c4ccccc4N(C)C)cn23)c1 | -4 | nt | nt | nt | -11 | nt | nt | nt
CC(C)(C)NC(=O)C1C(c2ccccc2)=Nc2ccccc2N1C(=O)c1ccc(C(F)(F)F)cc1 (stereo unspecified) | 3 | nt | nt | nt | nt | nt | nt | nt
CCOC(=O)C(Oc1ccc2c(-c3ccc(OC)cc3)cc(=O)oc2c1C)c1ccccc1 (stereo unspecified) | 36* | -2 | 25 | 14 | 14 | 32 | -1 | -20
Cc1cc(C(C)(C)C)oc1C(=O)N1CCN(C(=O)c2oc(C(C)(C)C)cc2C)CC1 | 48* | nt | 13 | nt | 14 | 30 | 0 | 6
COC(=O)[C@@]12C[C@@H](CC(=O)N3CCCC3)C(=O)N(Cc3ccco3)C1=CCC(C)(C)C2 | -5 | nt | nt | nt | nt | nt | nt | nt
COc1ccc(C(C(=O)Nc2ccc(F)cc2)N2CCN(C(=O)c3ccco3)CC2)cc1 (stereo unspecified) | 1 | nt | nt | nt | nt | nt | nt | nt
COc1ccc(CCN2C(=O)CCC2(C)c2nnnn2-c2ccc3c(c2)OCCO3)cc1OC (stereo unspecified) | 2 | nt | nt | nt | -3 | nt | nt | nt
